What was measured:
H460 cells [1] = details: previous study ref 5; cited from earlier work
liver functions = test: Serum liver enzyme levels; assay type: in vivo; details: for serum liver enzyme activities: 25 mg/kd/day, each day for 8 days, blood 3 days after last treatment
[2] = Stability of stock solution; assay type: physicochemical; details: Solutol HS15 and ethyl alcohol
In short: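 Stock solution: 70 mg prodrug or 60 mg parent drug per ml of 75% (w/v) Solutol HS15 in ethanol (about 20% v/v ethanol). It was stored in capped brown glass tubes at room temperature or 4°C. At intervals, samples were diluted 100-fold in acetonitrile/water (4/1) for C18 HPLC with UV detection at 280 nm.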

H1299 cells [3] = test: Cell viability, sulforhodamine B assay; assay type: cell-based; details: H1299, 3 days after treatment
In short: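 Sulforhodamine B assay on the lung cancer line. Cells were exposed to a range of test compound concentrations, and viability was read 3 days after treatment. DMSO-treated control cells were set to 100. Values are mean ± SD of quadruplicate wells.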

[4] = especially in low-pH conditions; cited from earlier work
[5] = system: human renal cancer cell line A498 xenograft; details: compared with oncrasin-60 (NSC-741909); cited from earlier work
[6] = Tissue distribution in nude mice bearing Calu3 xenograft tumors; assay type: in vivo; details: 24 h
In short: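 Nude mice (7–8 weeks) bearing subcutaneous Calu3 xenografts, one per group, received 60 mg/kg by tail vein in Solutol HS15/ethanol/0.9% NaCl. Mice were euthanised at 24 h. Liver, lungs, kidneys, spleen, small intestine and tumour were homogenised in methanol (50 mg/ml) on ice and mixed 1:1 with acetonitrile containing 0.2% formic acid and internal standard. Samples were centrifuged at 4°C and analysed by HPLC/MS.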

[7] = system: KRAS-mutant lung cancer cell line H157 xenografts; details: cited from earlier work
[8] = Stability of injectable solution; assay type: physicochemical
Balb/c mice = test: Acute toxicity study; assay type: in vivo
H157 cells [9] = details: previous study ref 5; cited from earlier work
Calu3 cells [10] = details: previous study ref 5; cited from earlier work
H1299 cells [11] = details: previous study ref 5; cited from earlier work
liver = test: Histopathological analysis on livers; assay type: in vivo; details: 150 mg/kg once, livers harvested 48 h after treatment
In short: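 Mice received a single 150 mg/kg dose of test compound. Livers were harvested at 48 h, sectioned and examined histologically, with two mice per group.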

[12] = Stability of powder during storage; assay type: physicochemical; details: for stability of powder (remaining): 37°C; for time powder stable without detectable changes: non-evacuated container
In short: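 Powdered test compounds were stored at 4°C, room temperature (21°C) or 37°C. Aliquots were taken at time points and kept at −20°C. Each was dissolved in DMSO, diluted with 9 volumes of acetonitrile and analysed by C18 HPLC (acetonitrile/water gradient with 0.2% formic acid, UV 280 nm).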

[13] = compared with oncrasin-60 (NSC-741909); cited from earlier work
H157 cells [14] = test: Cell viability, sulforhodamine B assay; assay type: cell-based; details: H157, 3 days after treatment
In short: (§1)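 Human lung cancer cells were treated with a range of test-compound concentrations. Viability was read by sulforhodamine B assay 3 days after treatment. DMSO-treated control cells were set as 100. Values are mean ± SD of quadruplicate wells.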

[15] = Release of NSC-743380 from esterified derivatives in PBS; assay type: physicochemical; details: PBS pH 7.4, 0.5 mg/ml, 37°C
In short: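 Test compound was made to 0.5 mg/ml in PBS pH 7.4 containing 12% DMSO and 18% acetonitrile (diluted from a DMSO/acetonitrile stock). It was held in a 37°C water bath for up to 24 h. Aliquots were taken at 0–24 h, frozen at −20°C, diluted 50-fold in acetonitrile and run on C18 HPLC (acetonitrile/water gradient, 0.2% formic acid, UV 280 nm). Data come from one of two experiments.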

H460 cells [16] = test: Cell viability, sulforhodamine B assay; assay type: cell-based; details: H460, 3 days after treatment
In short: as §1

Calu3 cells [17] = test: Cell viability, sulforhodamine B assay; assay type: cell-based, human; details: Calu3, 3 days after treatment
In short: as §1

[18] = 150 mg/kg daily for 3 days, blood on day 6, surviving mice
[19] = animals treated with oncrasin-266, 60 mg/kg i.v.
[20] = 150 mg/kg i.p. daily for 3 days, 3 mice/group
[21] = 300 mg/kg i.p. on day 1 and day 2, 3 Balb/c mice/group

In the case of OCc1cn(Cc2cccc(Cl)c2)c2ccccc12 [NSC-743380], the “sensitivity of cells to NSC743380 therapy” value (from here on “sensitivity of cells”) (H460 cells [1]) is given as “highly sensitive”, the “serum liver enzyme activities” value (liver functions) is given as “mostly in normal ranges” and the “blood alanine transaminase (ALT)” value (liver functions; [18]) is given as “about 1936 Units/L”. For the same molecule, the “time stable in stock solution” value ([2]; room temperature) was “at least 1 weeks”, the “anticancer activity (cell viability)” value (H1299 cells [3]) was “resistant” and the “behaviour in solutions with water” value [4] was “tends to form dimers in solutions with water and loses activity”. The “anticancer activity in xenograft tumor model” value [5] was “more effective anticancer activity”, the “tissues in which NSC-743380 was detectable” value [6, 19] was “liver, lungs, kidneys, and subcutaneous tumor tissue” and the “tissues in which NSC-743380 was detected” value ([6]; mice treated with NSC-743380, 60 mg/kg i.v.) was “lungs, intestine, and subcutaneous tumor tissue”. For the same molecule, the “in vivo tumor suppression” value [7] was “significant in vivo tumor suppression”, the “loss in injectable solution” value ([8]; 37°C, 7 h) was “more than 20%” and the “change in injectable solution” value ([8]; room temperature, 7 h) was “little change”. For the same molecule, the “survival / death of mice” value (Balb/c mice; [20]) was “Two mice in the NSC-743380-treated group died on day 5”, the “survival / death of mice” value (Balb/c mice; [21]) was “All three mice injected with NSC-743380 died on day 3” and the “sensitivity of cells” value (H157 cells [9]) was “highly sensitive”. For the same molecule, the “sensitivity of cells” value (Calu3 cells [10]) was “highly sensitive”, the “sensitivity of cells” value (H1299 cells [11]) was “resistant” and the “histopathological changes in liver” value (liver) was “liver cell damage (necrosis) was obvious”. For the same molecule, the “stability of powder (remaining)” value ([12]; over 14 days) was < 5% and the “maximum tolerated dose / tolerability” value [13] was “much better tolerated”.
For O=C(CC1CCCCC1)OCc1cn(Cc2cccc(Cl)c2)c2ccccc12 [oncrasin-266, [1-(3-chlorobenzyl)-1H-indol-3-yl]methyl 2-cyclohexylacetate], the “serum liver enzyme activities” value (liver functions) was “mostly in normal ranges”, the “blood alanine transaminase (ALT)” value (liver functions; [18]) was “about 115 Units/L” and the “blood alkaline phosphatase (ALP)” value (liver functions; [18]) was ~50 Units/L. The “time stable in stock solution” value ([2]; 4°C) was “at least 4 weeks”, the “time stable in stock solution” value ([2]; room temperature) was “at least 2 weeks” and the “anticancer activity (cell viability)” value (H157 cells [14]) was “equivalent anticancer activity as NSC743380”. For the same molecule, the “anticancer activity (cell viability)” value (H1299 cells [3]) was “resistant”, the “oncrasin-266 detected in the liver” value [6, 19] was “high concentration” and the “time to complete the release of NSC-743380” value [15] was “about 6 hours”. For the same molecule, the “release of NSC-743380 from oncrasin-266” value ([8]; injectable solution, 7 hours, 37°C) was “higher than 10%”, the “oncrasin-266 hydrolyzed to release NSC-743380” value ([8]; injectable solution, within 7 hours, room temperature) was “about 10%” and the “survival / death of mice” value (Balb/c mice; [20]) was “none of the oncrasin-266-treated mice died”. The “survival / death of mice” value (Balb/c mice; [21]) was “one died on day 4 and the remaining two survived for at least 2 weeks”, the tolerability in vivo (Balb/c mice; 150-300 mg/kg i.p., mice) was “better tolerated than NSC-743380” and the “anticancer activity (cell viability)” value (H460 cells [16]) was “equivalent anticancer activity as NSC743380”. The “anticancer activity (cell viability)” value (Calu3 cells [17]) was “equivalent anticancer activity as NSC743380”, the “histopathological changes in liver” value (liver) was “no obvious changes” and the “time powder stable without detectable changes” value ([12]; 4°C) was “at least 90 days”. The “stability of powder (remaining)” value ([12]; by day 90) was < 5% and the “time powder stable without detectable changes” value ([12]; room temperature) was “at least 90 days”.

— publication PMC4172508 (Bioorganic & medicinal chemistry, 2014)
